Assay outcomes (PubChem BioAssay)
RORA inh = RORA (human) inhibition | inhibition, % at 10 µM | CHO-K1 Gal4-RORA LBD luciferase reporter, luminescence | 65,000 compounds, 0.43% hits | P35398;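 active means inhibition above the mean of all tested compounds plus 3 SD, cut at about 52% in these data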;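 further: 0% = RORA-transfected cells with DMSO and 100% = mock-transfected cells lacking RORA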
Target sequence (P35398 whole entry, looked up, the tested form may be a part): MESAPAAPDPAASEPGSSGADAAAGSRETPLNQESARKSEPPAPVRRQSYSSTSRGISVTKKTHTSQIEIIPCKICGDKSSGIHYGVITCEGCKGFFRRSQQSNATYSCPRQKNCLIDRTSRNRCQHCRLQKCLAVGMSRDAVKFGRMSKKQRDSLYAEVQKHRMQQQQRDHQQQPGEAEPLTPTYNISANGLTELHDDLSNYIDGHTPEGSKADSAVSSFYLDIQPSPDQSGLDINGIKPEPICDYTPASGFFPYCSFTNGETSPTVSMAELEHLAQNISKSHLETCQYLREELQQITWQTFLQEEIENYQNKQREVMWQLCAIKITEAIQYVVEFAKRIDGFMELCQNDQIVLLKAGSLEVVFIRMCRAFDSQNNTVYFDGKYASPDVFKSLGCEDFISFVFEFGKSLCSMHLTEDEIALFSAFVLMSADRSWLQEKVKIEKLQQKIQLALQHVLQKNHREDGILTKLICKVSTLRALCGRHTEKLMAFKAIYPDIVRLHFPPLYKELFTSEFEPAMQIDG
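Test system: CHO-K1 cells with Gal4-hRORA LBD fusion and pG5-luc reporter / Compound: single concentration per compound, 10 µM final / Schedule: 20 h compound treatment, 37 °C / Signal: luminescence from basal luciferase reporter expression / Read-out: % inhibition / Control set: mock-transfected cells as 100%, +RORA DMSO cells as 0% / Replicates: tested once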
Starred values were filed as active, the others as inactive. The entries come from a sample that favours hits as a whole.

SMILES | RORA inh
COc1ccc2c(-c3ccccc3)cc3nnnn3c2c1 | 0
Cc1cccc(C)c1OCC(=O)NCc1nnc(SCC(=O)NC2CCCCC2)n1C | 4
COCCn1c(C)cc(C(=O)CSc2nnc(C)s2)c1C | 68*
C(=N\n1cnnc1)/c1ccc(OC2CSC2)cc1 | -20
O=C1CN(C(=O)OCc2ccccc2)c2ccccc2N1 | -51
O=c1cc(N2CCc3ccccc32)[nH]c(=O)n1Cc1ccc(F)cc1 | -10
COc1ccc(NC(=O)c2cnc3ccccn3c2=O)cc1OC | -53
CC1CCCC(C)N1C(=O)c1cc(-c2cccs2)on1 (stereo unspecified) | -61
O=C(CSc1nnc(Cn2nnc3ccccc32)o1)N(Cc1ccc(F)cc1)c1ccccc1 | 71*
Cc1ccc2nsnc2c1S(=O)(=O)N1CCN(Cc2ccc3c(c2)OCO3)CC1 | 6
O=C(Nc1ccccc1)Nc1cccc2cccnc12 | -86
Cc1ccc(-c2ccc(=O)n(CC(=O)Nc3cccc(C(=O)N4CCN(C)CC4)c3)n2)cc1 | 9
Cc1cc(C(F)F)n2nc(C(=O)Nc3ccccc3Br)nc2n1 | -8
Cc1csc(SCc2ccccc2C(=O)O)n1 | -13
Cc1cccc(-n2ncc3c(N4CCOCC4)ncnc32)c1 | 67*
c1ccc(Nc2cc(Nc3ccccc3)[nH]n2)cc1 | -9
CC(=O)c1cc2c(cc1NC(=O)CN1CCN(c3cccc(C(F)(F)F)c3)CC1)OCO2 | 12
CC1CCc2c(sc3nc(SCc4nc(-c5ccccc5)no4)n(C)c(=O)c23)C1 (stereo unspecified) | 18
Cc1ccc(-n2ncc(-c3nnc(SCC(=O)NC4CCCC4)o3)c2N)cc1C | -17
CCCCC(=O)NC(Nc1ccc(C)cn1)(C(=O)OCC)C(F)(F)F (stereo unspecified) | 22
Cc1cc(C)n(-c2ccc(C(=O)Nc3ccc4c(c3)OCCO4)cc2)n1 | -75
Cn1nnnc1Sc1nc(-c2cccnc2)nc2ccccc12 | 1
CCOc1ccc(-c2nc(-c3ccccc3)no2)cc1OCC | -49
CC(C)(C)c1ccc(-c2nnc(SCC(=O)O)n2N)cc1 | -8
Cc1cc(C(=O)Nc2c(F)cc(F)cc2Br)c(C)o1 | 18
SMILES | RORA inh
CNC(=O)CCc1nc(-c2ccc(C(C)(C)C)cc2)no1 | 89*
CC(=O)NC(Cc1ccccc1)C(=O)NC1CCN(C(=O)NC2CCCCC2)CC1 (stereo unspecified) | 3
Cc1cc(/C=N/n2cnnc2)c(C)n1-c1ccc(OCc2ccc(F)cc2)cc1 | 70*
Clc1ccc(-n2ncc3c(N4CCCCCC4)ncnc32)cc1 | 68*
COc1cccc(-c2nc(-c3ccccc3)no2)c1 | -14
CCCc1cc(=O)[nH]c(SCC(=O)Nc2ccc(OC(F)F)cc2)n1 | 18
CCOc1ccc(OCc2ccc(C(=O)OCc3ccccn3)o2)cc1 | 58*
CC(=O)Nc1ccc(SCC(=O)c2cc(C)n(Cc3cccs3)c2C)cc1 | 67*
CC(=O)CC(C)=NCCN=C(C)CC(C)=O | 18
Cn1cc(Cl)c(-c2nc3ccccc3[nH]2)n1 | -56
O=C(CCCCn1c(=O)[nH]c2ccccc2c1=O)N1CCN(c2ncccn2)CC1 | 15
CCn1c(C)nc2cc(-c3nc4n(n3)Cc3ccccc3-4)ccc21 | 96*
COc1ccc(Cl)cc1NC(=O)c1cnc2n(c1=O)CCS2 | -8
CCc1nn2cc(-c3ccccc3)nc2s1 | 66*
COc1cc(CC(=O)Nc2ccc(S(=O)(=O)Nc3ncccn3)cc2)cc(OC)c1OC | 1
Cc1ccc(-c2cc3c(nn2)-c2ccccc2C3=O)cc1 | 83*
Cc1ccc(C)n1/N=C1/NC(=O)CS1 | 10
Cc1ccc2c(c1)C(N1CCCC1=O)CC(c1ccco1)N2 (stereo unspecified) | -52
Cc1nc(SCC(=O)Nc2c(C)n(C)n(-c3ccccc3)c2=O)n[nH]1 | 5
O=C(Nc1sc2c(c1C(=O)O)CCCCC2)c1ccco1 | -62
CC(C)Oc1ccccc1-c1nc(SCC(=O)O)n[nH]1 | 4
COc1ccc(Nc2nc(C)cc(C)c2C#N)cc1 | -4
Cc1cccc(-n2ncc3c(N(C)C4CCCCC4)ncnc32)c1 | 73*
CCOC(=O)N1CCC(NC(=O)C2CCCN(Cc3nc(-c4cccc(Cl)c4)oc3C)C2)CC1 (stereo unspecified) | 63*
COc1ccc(C2(O)CCN(Cc3nnnn3Cc3ccc(F)cc3)CC2)cc1 | 5
SMILES | RORA inh
NC(=O)CSc1nnc(Cc2ccc3c(c2)OCO3)n1C1CCCCC1 | -7
Cn1c(SCc2ccc(C#N)cc2Cl)nc2ccccc21 | -82
CCc1ccccc1NC(=O)c1ccc(F)c(S(=O)(=O)N2CCC(C(N)=O)CC2)c1 | 10
COc1cccc(C(=O)Nc2ccccc2N2CCCC2)c1 | 10
O=S(=O)(NCC(c1cccnc1)N1CCN(Cc2ccccc2)CC1)c1ccccc1 (stereo unspecified) | -4
Cc1cc(NO)nc(-c2ccc(Br)cc2)n1 | -59
O=C1COc2ccc(OCc3ccc(F)cc3)cc21 | -78
CC(=O)Nc1nc2cc3c(cc2s1)OCO3 | -72
COc1ccc(-c2nc(-c3ccccc3OC)no2)cc1OC | -56
c1cncc(-c2nn3c(-c4ccncc4)nnc3s2)c1 | -17
Cc1cccn2cc(-c3ccccc3)nc12 | -76
CCOC(=O)c1ccc(Oc2cc(C)nc(SC)n2)cc1 | -57
COCCn1c(C)cc(C(=O)COC(=O)c2n[nH]c3ccccc23)c1C | 58*
Cc1cccc(NC(=O)c2cnc3n(c2=O)CCS3)c1 | -76
Cc1ccc(-c2noc(CCCC(=O)Nc3cccnc3)n2)cc1 | 53*
O=C(O)CCSc1nc2ccccc2s1 | 54*
O=C(CSc1nnc(-c2cccnc2)n1-c1ccccc1)Nc1ccc2c(c1)OCO2 | -10
O=C(Nc1ncnc2c1ncn2C1OC(COC(=O)c2ccccc2)C(F)C1O)c1ccccc1 (stereo unspecified) | 8
Cc1ccccc1C(=O)Nc1ccc(Br)cn1 | -67
CCN(C(=O)COc1ccccc1)c1nnc(-c2cccnc2)s1 | -5
COC(=O)C(O)(NC(=O)NC(C)=O)C(F)(F)F (stereo unspecified) | -28
COc1cccc(CN(C(=O)c2cc3ccccc3oc2=O)C2CC2)c1 | -52
CCn1c2ccccc2c2cc(NC(=O)CSc3nnnn3-c3ccccc3)ccc21 | 63*
O=C(Cn1cnc2ccccc21)OCC(=O)N1CCc2ccccc2C1 | 10
c1ccc2c(c1)Cc1cc(CN3CCOCC3)ccc1-2 | -68
SMILES | RORA inh
O=C(O)CSCC(=O)Nc1cccc2ccccc12 | 12
COc1ccc(-c2nc(CS(=O)CC(=O)NCc3ccco3)c(C)o2)cc1 (stereo unspecified) | -13
COc1cc(CC(NC(C)=O)C(=O)NC2CCN(c3nc(C)cc(C)c3C#N)CC2)cc(OC)c1 (stereo unspecified) | 75*
O=C(CC1C(=O)NCCN1C(=O)Nc1ccccc1)Nc1cccc(C(F)(F)F)c1 (stereo unspecified) | -10
COc1ccc(C(=O)Cn2c(N3CCOCC3)nc3ccccc32)cc1OC | 19
Cc1ccccc1NC(=O)N1CCCC(c2nc(-c3ccc(F)cc3)no2)C1 (stereo unspecified) | 7
CC1(C)COCN1S(=O)(=O)c1ccc(C(=O)Nc2nnc(-c3ccc(Cl)s3)o2)cc1 | 53*
CCOC(=O)Cn1c(CCC(=O)O)ccc1-c1ccc(F)cc1 | 17
COc1ccc(-c2nc(CSCC(=O)N3CCc4ccccc43)c(C)o2)cc1OC | 7
CC(C)(C)OC(=O)N1CCNc2ccccc2C1 | 7
